Reference: paper PMC4266334 (Journal of Medicinal Chemistry, 2014)

Tests used:
lung A549 = assay: MTT toxicity assay, A549; type: cell-based, human; conditions: read-out: IC50 A549, 24 h incubation, mean ± SD (n = 4)
Method in brief: (§1)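 Adherent cells (10^4/well) attached for 24 h, then test compound was added at several concentrations in triplicate for 24 h at 37 °C, 5% CO2. Proliferation was read by a modified MTT-reduction method.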

pancreas MiaPaca2 = assay: MTT toxicity assay, MiaPaca2; type: cell-based, human; conditions: read-out: IC50 MiaPaca2, 24 h incubation, mean ± SD (n = 4)
Method in brief: (§2)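 Cells were seeded at 5 × 10^4/well for Jurkat or 10^4/well for adherent lines, which attached 24 h. Test compound was added at several concentrations in triplicate for 24 h at 37 °C, 5% CO2, and read by modified MTT reduction.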

leukemia Jurkat-T = assay: MTT toxicity assay, Jurkat; type: cell-based, human; conditions: read-out: IC50 Jurkat, 24 h incubation, mean ± SD (n = 4)
Method in brief: as §2

plasmid (pBR322) DNA = assay: Electrophoresis mobility shift assay; type: binding; conditions: 37 °C, 20 h, Tris/HCl buffer, up to drug/DNA ratio 2.0
Method in brief: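 pBR322 DNA (20 μg/mL) in 5 mM Tris/HCl, 50 mM NaClO4, pH 7.39 was incubated with test compound at 0.25–2.0 metal complex:DNA bp. Incubation was 37 °C, 20 h, in the dark, with free DNA and cisplatin-DNA controls. Samples ran on 1% agarose in TAE for 1.5 h at 80 V and were stained 30 min with GelRed.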

[1] = test system: nontumorigenic human embryonic kidney cells HEK293T; assay: MTT toxicity assay, HEK-293T; type: cell-based; conditions: read-out: IC50 HEK-293T, 24 h incubation, mean ± SD (n = 4)
Method in brief: as §1

[2] = test system: human renal proximal tubular cells (RPTC); assay: XTT assay for RPTC cells; type: cell-based; conditions: read-out: IC50 RPTC; XTT assay 24 h
Method in brief: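 Primary human renal proximal tubular cells were grown in RenaLife medium (0.5% FBS, growth factors) at 37 °C, 5% CO2. They were seeded at 5 × 10^3/well and grown 24 h. Test compound from fresh aqueous stock was given at 0.1–200 μM final for 24 h. XTT absorbance was read at 450 nm and survival calculated against untreated cells. IC50 is mean ± SE of at least two experiments in triplicate.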

[3] = test system: triple negative breast MDA-MB-231; assay: MTT toxicity assay, MDA-MB-231; type: cell-based, human; conditions: read-out: IC50 MDA-MB-231, 24 h incubation, mean ± SD (n = 4)
prostate DU-145 = assay: MTT toxicity assay, DU-145; type: cell-based, human; conditions: read-out: IC50 DU-145, 24 h incubation, mean ± SD (n = 4)
Method in brief: as §2

N.N.[Cl][Pt][Cl] [cisplatin] gave an IC50 (lung A549) of 114 ± 9.1 µM, an IC50 (pancreas MiaPaca2) of 76.5 ± 7.4 µM and an IC50 (leukemia Jurkat-T) of 10.8 ± 1.2 µM. The “effect on electrophoretic mobility of plasmid pBR322” value (plasmid (pBR322) DNA) was “both increase and decrease the mobility of the OC and the CCC forms”, the IC50 [1] was 69 ± 6.7 µM and the IC50 [2] was 46.4 ± 2.46 µM. For the same molecule, the IC50 [3] was 131 ± 18 µM and the IC50 (prostate DU-145) was 112 ± 33 µM.
